# Screening results from PubChem BioAssay.
# Kir21 inh: inhibitors of mouse Kir2.1 inward-rectifier potassium channel; Inward rectifier potassium channel 2 (Mus musculus), P35561; HEK293-Kir2.1, FluxOR thallium flux fluorescence; active compounds read low; B-score at 10 µM; 0.85% of 310,000 active; AID 1672, 2009;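 active means fluorescence ratio B-score at or below minus 3 SD of library scores, with starting-brightness B-score within 2 SD, cut at about -4.2 in these data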;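 further: channel flux triggered by added potassium and thallium sulfate stimulus; B-score of peak minus minimum fluorescence over baseline after thallium stimulus; more negative B-score means stronger Kir2.1 block with less thallium influx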
# KCNK9 inh: KCNK9 potassium channel inhibitors, primary screen, HEK293 cells, thallium flux; Potassium channel subfamily K member 9 (Homo sapiens), Q9NPC2; FluxOR thallium flux fluorescence; active compounds read low; B-score at 10 µM; 1.2% of 310,000 active; AID 488922, 2010;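 active means ratio B-score over 3 SD below the library mean, with starting fluorescence within 5 SD of its mean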;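 further: negative B-score means less thallium flux so channel inhibition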
# Target sequence (Q9NPC2 whole entry, looked up): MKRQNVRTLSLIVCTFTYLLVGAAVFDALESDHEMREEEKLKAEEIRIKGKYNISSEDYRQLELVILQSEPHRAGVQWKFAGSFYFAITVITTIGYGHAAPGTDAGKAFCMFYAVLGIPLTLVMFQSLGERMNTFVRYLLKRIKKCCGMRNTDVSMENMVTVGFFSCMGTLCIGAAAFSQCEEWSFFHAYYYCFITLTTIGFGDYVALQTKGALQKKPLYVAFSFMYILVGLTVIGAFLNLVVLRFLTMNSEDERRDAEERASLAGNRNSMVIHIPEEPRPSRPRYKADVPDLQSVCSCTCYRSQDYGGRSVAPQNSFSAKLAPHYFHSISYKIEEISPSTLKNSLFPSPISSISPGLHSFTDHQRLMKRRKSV
# hERG protect: hERG rescue from dofetilide block, primary screen, cell-based, CHO-hERG, FluxOR thallium flux, dofetilide IC70; Voltage-gated inwardly rectifying potassium channel KCNH2 (Homo sapiens), Q12809; dofetilide IC70 present; activation (rescue from dofetilide block), less the hit threshold, % at 10 µM; 0.51% of 310,000 active; AID 1511, 2009;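 active means activation above the mean of controls blocked by dofetilide plus 5 SD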;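 further: thallium influx through hERG after potassium depolarization seen as dye fluorescence rise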
# KCNK3 block: human KCNK3 channel inhibitors, primary screen, CHO cells, FluxOR thallium flux, B-score. Potassium channel subfamily K member 3 (Homo sapiens), O14649. B-score at 10 µM. FluxOR fluorescence; active compounds read low. 0.84% of 340,000 active. AID 602410, 2012;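 active means B-score under library mean minus 4 SD, starting fluorescence ratio at most library mean plus 5 SD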;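 further: more negative B-score means stronger inhibition of thallium flux through KCNK3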
# KCNQ1 act: potentiators or activators of KCNQ1 channel, primary screen, cell-based, thallium flux, high-throughput | Potassium voltage-gated channel subfamily KQT member 1 (Homo sapiens), P51787 | CHO-K1 KCNQ1, thallium flux FluxOR fluorescence; active compounds read high | B-score at 10 µM | 0.35% of 310,000 active;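 active means fluorescence ratio B-score, a plate-corrected score, at least three library SD, with initial intensity B-score within 5 SD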
#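 assay system = CHO-K1 cells stably expressing KCNQ1 | medium = assay buffer, equal DMSO in all wells | timing = 37 °C overnight plating, 90-min dark dye load, 20-min compound pretreatment | measured by = kinetic FluxOR thallium fluorescence, 10-s 1-Hz baseline, 110-s post-stimulus read | measure = fluorescence change relative to baseline, converted to B score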
# KCNQ1 inh: inhibitors of human KCNQ1 channel, primary screen, cell-based, thallium flux, high-throughput | Potassium voltage-gated channel subfamily KQT member 1 (Homo sapiens), P51787 | CHO-K1 KCNQ1, FluxOR thallium flux fluorescence; active compounds read high | B-score at 10 µM | 1.3% of 310,000 active | AID 2642, 2010;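 active means compounds whose thallium flux B-score, printed positive for inhibition, exceeds three library SD while starting fluorescence stays within three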;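 further: channel opened by potassium depolarization with thallium stimulus after 20 min compound exposure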
# * hit, by the source's call; i = inactive; / = not tested or not shown. Sampled rows, rich in hits. Any-hit rate of the full collection: about 3.8%.
SMILES,Kir21 inh,KCNK9 inh,hERG protect,KCNK3 block,KCNQ1 act,KCNQ1 inh
CC1(C)Nc2ccc(O)cc2-c2c1ssc2=S,-12*,i,-8,i,i,i
CCN(CC)CCN(C(=O)c1ccc2c(c1)CCCC2)c1nc2c(C)cccc2s1,-0.38,i,-14,i,i,8*
COc1ccccc1OCCNc1cc(N2CCCCC2)ccc1[N+](=O)[O-],2.3,-6.8*,-7,i,i,6*
CC[n+]1ccc(/C=C/c2c[nH]c3ccccc23)cc1,-5.9,i,-24,i,i,10*
CCC(c1nnnn1C(C)(C)C)N(Cc1cccs1)Cc1cc2cc(C)c(C)cc2n2nnnc12 (configuration not stated),-0.61,-14*,-2,/,i,i
Cc1ccc(S(=O)(=O)N2CCN(C(=O)COC(=O)/C=C/c3ccc(OC(F)F)cc3)CC2)cc1,/,/,/,i,/,/
CCOC(=O)CSc1nc2ccccc2c(=O)n1CC,2.3,i,-1,i,i,i
CC1CCCC(NC(=O)COC(=O)c2cc(S(=O)(=O)N3CCOCC3)ccc2F)C1C (configuration not stated),/,/,/,i,/,/
COC(=O)c1sccc1NC(=O)CSc1ccccc1NS(=O)(=O)c1ccccc1Cl,1.4,-7.2*,-15,i,i,i
Cc1ccc(S(=O)(=O)N(C)c2ccc(OC(=O)c3cccs3)cc2)cc1,/,/,/,-9.5*,/,/
Cc1ccc(NC(=S)N=Nc2c(O)n(C)c3ccc(S(=O)(=O)N4CCOCC4)cc23)cc1C,0.47,i,-1,i,i,i
CCOc1cc(/C=N/NC(=O)c2ccncc2)ccc1OC(=O)c1ccco1,-0.66,i,-11,i,i,i
Cc1ccc(N(C(=O)Nc2ccccc2)C2=NCCC2)cc1,0.79,i,-5,i,i,i
NCCNc1ccc(C(=O)N2c3ccccc3Sc3ccccc32)cc1[N+](=O)[O-],-4.9*,i,-31,i,i,8*
COc1ccc(OCC(=O)NNC(=O)C(=O)Nc2cc(OC)ccc2OC)cc1,-0.4,i,15*,i,i,i
CCN(CC)C(=O)Cn1cc(C(=O)C(=O)N2CCN(c3ccc([N+](=O)[O-])cc3)CC2)c2ccccc21,-1.5,i,-10,i,i,i
CN(C)c1ccc(/C=C2\CCC/C(=C\c3ccccc3)C2=O)cc1,-1.1,i,-9,i,i,i
CCOc1ccc(-n2cc(-c3ccccc3)c3c(N4CCOCC4)ncnc32)cc1,0.27,i,-14,i,i,i
COc1ccc(-n2nc(C(=O)NCC(=O)N3CCN(c4ccccn4)CC3)c3ccccc3c2=O)cc1Cl,-0.73,i,-5,i,i,i
CCOc1ccc(OCCC(=O)N(CC)CC(=O)Nc2ccccc2OC)cc1,/,/,/,i,/,/
CC12CCC(C(=O)N(CSC(=S)N/N=C\c3ccccc3)C1=O)C2(C)C (configuration not stated),0.07,i,1,i,15*,i
Cc1nnc(SCc2cc(=O)oc3cc(O)ccc23)n1Cc1ccccc1,-0.01,i,11*,i,i,i
CC1(C)C2CC[C@]3(C)C(CC=C4[C@@H]5C[C@@](C)(CO)[C@@H](O)C[C@]5(C(=O)O)CC[C@]43C)[C@@]2(C)CC[C@@H]1O (some centres not stated),0.01,i,-13,/,i,i
O=C(NC(=S)Nc1cccc(Cl)c1N1CCOCC1)c1cccs1,-0.05,i,17*,i,i,i
COc1cc(-c2cc(C(=O)Nc3c(Cl)cc(Cl)cc3Cl)c3ccccc3n2)cc(OC)c1OC,-0.97,i,-13,i,i,7*
COc1ccc(C(CC(=O)c2ccccc2)CC(=O)c2ccccc2)cc1,0.01,-7.1*,-3,i,i,i
Cc1ccc2c(c1)sc1nc(=O)ccn12,-0.47,i,6.7*,i,i,i
c1csc(-c2nc(NCC3CCCO3)c3ccccc3n2)c1 (configuration not stated),-0.92,i,-14,i,i,i
C[C@H](CO)N1C[C@H](C)[C@@H](CN(C)C(=O)Nc2ccc3c(c2)OCO3)Oc2c(NC(=O)Cc3ccccc3)cccc2C1=O,/,/,/,i,/,/
